Experiments:
Gossypium [1] = assay: Phytotoxicity against Gossypium (cotton) assessed as growth inhibition at 75 g.a.i/ha pre-emergent application measured after 15 days by greenhouse crop selectivity assay; assay type: organism-based; details: in vivo, other, 360 h
Method in brief: (§1)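 Pre-emergence greenhouse crop selectivity test on pot-grown plants in clay soil (pH 6.5, 1.7% organic matter, 37.5% clay, CEC 12.9 cmol/kg). Stock solutions were diluted with water and applied at 300, 150, 75 or 37.5 g a.i./ha, in triplicate. After 15 days, phytotoxicity was scored visually against untreated controls as % crop growth inhibition, averaged over the triplicates.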

Echinochloa crus-galli [2] = assay: Post-emergence herbicidal activity against Echinochloa crus-galli (barnyard grass) assessed as growth inhibition at 15 g.a.i./ha applied at one-leaf stage measured after 15 days; assay type: functional; details: 360 h, read-out: GI
Method in brief: (§2)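 Pot-grown weeds sown 5 mm deep in greenhouse clay soil (pH 6.5, 1.7% organic matter, CEC 12.9 cmol/kg) at 22-25 °C. Stock diluted with water and sprayed post-emergence: dicots at 2-leaf stage, monocots at 1-leaf stage. Untreated and DMF solvent controls were included. % growth inhibition was scored visually versus untreated controls after 15 days. Triplicates averaged.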

Oryza sativa = assay: Phytotoxicity against Oryza sativa (rice) assessed as growth inhibition at 7.5 to 60 g.a.i/ha post-emergent application measured after 15 days by greenhouse crop selectivity assay; assay type: organism-based, L.; details: in vivo, other, 360 h
Method in brief: (§3)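 Postemergence crop selectivity test on pot-grown plants in a greenhouse, in clay soil (pH 6.5, 1.7% organic matter, CEC 12.9 cmol/kg). Stock was diluted with water and sprayed at 60, 30, 15 or 7.5 g a.i./ha, in triplicate. Growth inhibition was rated visually against untreated controls after 15 days and given as the triplicate mean percentage.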

Glycine max [3] = assay: Phytotoxicity against Glycine max (soybean) assessed as growth inhibition at 150 g.a.i/ha pre-emergent application measured after 15 days by greenhouse crop selectivity assay; assay type: organism-based; details: in vivo, other, 360 h; method in brief: as §1
Glycine max [4] = assay: Phytotoxicity against Glycine max (soybean) assessed as growth inhibition at 7.5 to 60 g.a.i/ha post-emergent application measured after 15 days by greenhouse crop selectivity assay; assay type: organism-based; details: in vivo, other, 360 h; method in brief: as §3
Digitaria sanguinalis [5] = assay: Pre-emergence herbicidal activity against Digitaria sanguinalis (hairy crabgrass) assessed as growth inhibition at 7.5 g.a.i./ha applied 24 hr after seeds were sown measured after 15 days; assay type: functional; details: read-out: GI
Method in brief: (§4)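 Weeds sown 5 mm deep in pots of greenhouse clay soil (pH 6.5, 37.5% clay, CEC 12.9 cmol/kg) and grown at 22-25 °C. Water-diluted formulation was applied pre-emergence 24 h after sowing. Untreated and DMF solvent controls were included. Growth inhibition was visually rated in % against untreated controls after 15 days, as the mean of triplicates.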

Abutilon theophrasti [6] = assay: Pre-emergence herbicidal activity against Abutilon theophrasti (velvetleaf) assessed as growth inhibition at 7.5 g.a.i./ha applied 24 hr after seeds were sown measured after 15 days; assay type: functional; details: read-out: GI; method in brief: as §4
Digitaria sanguinalis [7] = assay: Post-emergence herbicidal activity against Digitaria sanguinalis (hairy crabgrass) assessed as growth inhibition at 7.5 g.a.i./ha applied at one-leaf stage measured after 15 days; assay type: functional; details: 360 h, read-out: GI; method in brief: as §2
Amaranthus spinosus = assay: Post-emergence herbicidal activity against Amaranthus spinosus assessed as growth inhibition at 15 g.a.i./ha applied at two-leaf stage measured after 15 days; assay type: functional; details: 360 h, read-out: GI; method in brief: as §2
Glycine max [8] = assay: Phytotoxicity against Glycine max (soybean) assessed as growth inhibition at 75 g.a.i/ha pre-emergent application measured after 15 days by greenhouse crop selectivity assay; assay type: organism-based; details: in vivo, other, 360 h; method in brief: as §1
Zea mays = assay: Phytotoxicity against Zea mays (maize) assessed as growth inhibition at 150 g.a.i/ha pre-emergent application measured after 15 days by greenhouse crop selectivity assay; assay type: organism-based; details: in vivo, other, 360 h; method in brief: as §1
Digitaria sanguinalis [9] = assay: Post-emergence herbicidal activity against Digitaria sanguinalis (hairy crabgrass) assessed as growth inhibition at 75 g.a.i./ha applied at one-leaf stage measured after 15 days; assay type: functional; details: 360 h, read-out: GI; method in brief: as §2
Setaria viridis [10] = assay: Pre-emergence herbicidal activity against Setaria viridis (green foxtail) assessed as growth inhibition at 7.5 g.a.i./ha applied 24 hr after seeds were sown measured after 15 days; assay type: functional; details: read-out: GI
Method in brief: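 Secondary pre-emergence test run at 7.5, 15 and 37.5 g a.i./ha on pot-grown weeds in a greenhouse at 22-25 °C. Seeds sown 5 mm deep in clay soil (pH 6.5, 1.7% organic matter, CEC 12.9 cmol/kg). Stock diluted with water and applied 24 h after sowing. Done in triplicate; visual % growth inhibition vs untreated after 15 days, averaged.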

Abutilon theophrasti [11] = assay: Post-emergence herbicidal activity against Abutilon theophrasti (velvetleaf) assessed as growth inhibition at 37.5 g.a.i./ha applied at two-leaf stage measured after 15 days; assay type: functional; details: 360 h, read-out: GI; method in brief: as §2
Chenopodium album [12] = assay: Post-emergence herbicidal activity against Chenopodium album assessed as growth inhibition at 7.5 g.a.i./ha applied at two-leaf stage measured after 15 days; assay type: functional; details: 360 h, read-out: GI; method in brief: as §2
Abutilon theophrasti [13] = assay: Post-emergence herbicidal activity against Abutilon theophrasti (velvetleaf) assessed as growth inhibition at 7.5 g.a.i./ha applied at two-leaf stage measured after 15 days; assay type: functional; details: 360 h, read-out: GI; method in brief: as §2
Echinochloa crus-galli [14] = assay: Pre-emergence herbicidal activity against Echinochloa crus-galli (barnyard grass) assessed as growth inhibition at 7.5 g.a.i./ha applied 24 hr after seeds were sown measured after 15 days; assay type: functional; details: read-out: GI; method in brief: as §4
Abutilon theophrasti [15] = assay: Post-emergence herbicidal activity against Abutilon theophrasti (velvetleaf) assessed as growth inhibition at 75 g.a.i./ha applied at two-leaf stage measured after 15 days; assay type: functional; details: 360 h, read-out: GI; method in brief: as §2
Echinochloa crus-galli [16] = assay: Post-emergence herbicidal activity against Echinochloa crus-galli (barnyard grass) assessed as growth inhibition at 7.5 g.a.i./ha applied at one-leaf stage measured after 15 days; assay type: functional; details: 360 h, read-out: GI; method in brief: as §2
Setaria viridis [17] = assay: Post-emergence herbicidal activity against Setaria viridis (green foxtail) assessed as growth inhibition at 75 g.a.i./ha applied at one-leaf stage measured after 15 days; assay type: functional; details: 360 h, read-out: GI; method in brief: as §2
Chenopodium album [18] = assay: Post-emergence herbicidal activity against Chenopodium album assessed as growth inhibition at 75 g.a.i./ha applied at two-leaf stage measured after 15 days; assay type: functional; details: 360 h, read-out: GI; method in brief: as §2
Echinochloa crus-galli [19] = assay: Pre-emergence herbicidal activity against Echinochloa crus-galli (barnyard grass) assessed as growth inhibition at 75 g.a.i./ha applied 24 hr after seeds were sown measured after 15 days; assay type: functional; details: read-out: GI; method in brief: as §4
Echinochloa crus-galli [20] = assay: Pre-emergence herbicidal activity against Echinochloa crus-galli (barnyard grass) assessed as growth inhibition at 15 g.a.i./ha applied 24 hr after seeds were sown measured after 15 days; assay type: functional; details: read-out: GI; method in brief: as §4
Arachis hypogaea = assay: Phytotoxicity against Arachis hypogaea (peanut) assessed as growth inhibition at 300 g.a.i/ha pre-emergent application measured after 15 days by greenhouse crop selectivity assay; assay type: organism-based; details: in vivo, other, 360 h; method in brief: as §1
Gossypium [21] = assay: Phytotoxicity against Gossypium (cotton) assessed as growth inhibition at 150 g.a.i/ha pre-emergent application measured after 15 days by greenhouse crop selectivity assay; assay type: organism-based; details: in vivo, other, 360 h; method in brief: as §1
Triticum aestivum = assay: Phytotoxicity against Triticum aestivum (wheat) assessed as growth inhibition at 7.5 to 60 g.a.i/ha post-emergent application measured after 15 days by greenhouse crop selectivity assay; assay type: organism-based; details: in vivo, other, 360 h; method in brief: as §3
[22] = Phytotoxicity against Oryza sativa (rice) assessed as growth inhibition at 37.5 g.a.i/ha pre-emergent application measured after 15 days by greenhouse crop selectivity assay; assay type: organism-based, L.; details: in vivo, 37.5 g.a.i/ha, read-out: GI; method in brief: as §1
[23] = Phytotoxicity against Oryza sativa (rice) assessed as growth inhibition at 75 g.a.i/ha pre-emergent application measured after 15 days by greenhouse crop selectivity assay; assay type: organism-based, L.; details: in vivo, 75 g.a.i/ha, read-out: GI; method in brief: as §1

Structure (SMILES): CCOC(=O)C(CC)N1C(=O)C(C)Oc2cc(F)c(N3C(=O)C4=C(CCCC4)C3=O)cc21 (stereo unspecified)
- growth inhibition (GI) (Gossypium [1]): Not Active
- inhibition of growth at 15 g/ha (Echinochloa crus-galli [2]): 0%
- Activity (Oryza sativa): Toxic
- growth inhibition (GI) (Glycine max [3]): Not Active
- Activity (Glycine max [4]): Toxic
- inhibition of growth at 7.5 g/ha (Digitaria sanguinalis [5]): 0%
- inhibition of growth at 7.5 g/ha (Abutilon theophrasti [6]): 0%
- inhibition of growth at 7.5 g/ha (Digitaria sanguinalis [7]): 40%
- inhibition of growth at 15 g/ha (Amaranthus spinosus): 100%
- growth inhibition (GI) (Glycine max [8]): Not Active
- growth inhibition (GI) (Zea mays): Not Active
- inhibition of growth at 75 g/ha (Digitaria sanguinalis [9]): > 80%
- inhibition of growth at 7.5 g/ha (Setaria viridis [10]): 0%
- inhibition of growth at 37.5 g/ha (Abutilon theophrasti [11]): 100%
- inhibition of growth at 7.5 g/ha (Chenopodium album [12]): 100%
- inhibition of growth at 7.5 g/ha (Abutilon theophrasti [13]): 100%
- inhibition of growth at 7.5 g/ha (Echinochloa crus-galli [14]): 0%
- inhibition of growth at 75 g/ha (Abutilon theophrasti [15]): > 80%
- inhibition of growth at 7.5 g/ha (Echinochloa crus-galli [16]): 0%
- inhibition of growth at 75 g/ha (Setaria viridis [17]): > 80%
- inhibition of growth at 75 g/ha (Chenopodium album [18]): > 80%
- inhibition of growth at 75 g/ha (Echinochloa crus-galli [19]): > 80%
- inhibition of growth at 15 g/ha (Echinochloa crus-galli [20]): 0%
- growth inhibition (GI) (Arachis hypogaea): Not Active
- growth inhibition (GI) (Gossypium [21]): Not Active
- Activity (Triticum aestivum): Toxic

Structure (SMILES): C#CCN1C(=O)COc2cc(F)c(N3C(=O)C4=C(CCCC4)C3=O)cc21 [FLUMIOXAZIN]
- growth inhibition (GI) (Gossypium [1]): Not Active
- inhibition of growth at 15 g/ha (Echinochloa crus-galli [2]): 70%
- Activity (Oryza sativa): Toxic
- Activity (Glycine max [4]): Toxic
- inhibition of growth at 7.5 g/ha (Digitaria sanguinalis [5]): 0%
- inhibition of growth at 7.5 g/ha (Abutilon theophrasti [6]): 50%
- inhibition of growth at 7.5 g/ha (Digitaria sanguinalis [7]): 80%
- inhibition at 360 h [22]: > 10%
- inhibition of growth at 15 g/ha (Amaranthus spinosus): 100%
- inhibition of growth at 75 g/ha (Digitaria sanguinalis [9]): > 80%
- inhibition at 360 h [23]: > 10%
- inhibition of growth at 7.5 g/ha (Setaria viridis [10]): 0%
- inhibition of growth at 37.5 g/ha (Abutilon theophrasti [11]): 100%
- inhibition of growth at 7.5 g/ha (Chenopodium album [12]): 100%
- inhibition of growth at 7.5 g/ha (Abutilon theophrasti [13]): 100%
- inhibition of growth at 7.5 g/ha (Echinochloa crus-galli [14]): 0%
- inhibition of growth at 75 g/ha (Abutilon theophrasti [15]): > 80%
- inhibition of growth at 7.5 g/ha (Echinochloa crus-galli [16]): 50%
- inhibition of growth at 75 g/ha (Setaria viridis [17]): > 80%
- inhibition of growth at 75 g/ha (Chenopodium album [18]): > 80%
- inhibition of growth at 75 g/ha (Echinochloa crus-galli [19]): > 80%
- inhibition of growth at 15 g/ha (Echinochloa crus-galli [20]): 50%
- growth inhibition (GI) (Arachis hypogaea): Not Active
- growth inhibition (GI) (Gossypium [21]): Not Active
- Activity (Triticum aestivum): Toxic
